Measurements: article PMC5089614 (British Journal of Clinical Pharmacology, 2016)

Experiment: Single-dose plasma pharmacokinetics of oral ixazomib by hepatic function group
Assay type: in vivo, human
Conditions: for AUC(0-t) / Tmax: human, plasma; for AUC(0-t): oral; for Tmax: po; for Dose-normalized AUC 0–last (total) / Unbound AUC 0-last / Unbound dose-normalized AUC 0–last / C max (total) / Dose-normalized C max (total) / Unbound C max / Unbound dose-normalized C max: geometric mean (%CV)
Outline: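 Solid tumour patients took a single oral dose on day 1. Moderate impairment was total bilirubin >1.5–3 × ULN and severe >3 × ULN. Plasma was sampled predose and 0.5–336 h post-dose and assayed by validated reverse-phase LC/MS/MS. Parameters were noncompartmental. Dose-normalized values were log-transformed, with ratios and 90% CI versus normal from a mixed-effects ANOVA, group fixed.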

[1] = moderate impairment vs. normal function
[2] = moderate impairment, 2.3 mg, n = 10
[3] = moderate impairment, 2.3 mg, n = 13
[4] = moderate/severe hepatic impairment combined
[5] = moderate/severe impairment combined vs. normal function
[6] = severe impairment vs. normal function
[7] = severe impairment, 1.5 mg, n = 11
[8] = severe impairment, 1.5 mg, n = 18

Question: For `CC(C)C[C@H](NC(=O)CNC(=O)c1cc(Cl)ccc1Cl)B(O)O` [ixazomib], which AUC(0-t) (1.5 mg) is on record?
Answer: The AUC(0-t) was 489 ng·h/mL.

Question: What about the AUC(0-t) (2.3 mg) of the same molecule?
Answer: The AUC(0-t) was 846 ng·h/mL.

Question: And the AUC(0-t) (4 mg)?
Answer: The AUC(0-t) was 1160 ng·h/mL.

Question: And the Tmax?
Answer: Its Tmax is 0.95 to 1.5 h.

Question: And the Tmax (1.5 mg)?
Answer: The Tmax was 1.21 h.

Question: What about the Tmax (2.3 mg) of the same molecule?
Answer: Its Tmax is 1.5 h.

Question: What about the Tmax (4 mg) of the same molecule?
Answer: The Tmax was 0.95 h.

Question: And the “unbound dose-normalized C max, percent higher than normal hepatic function” value (moderate hepatic impairment)?
Answer: Its value is 27%.

Question: And the “Geometric least squares mean ratio (90% CI), total dose-normalized AUC 0–last” value [1]?
Answer: Its value is 1.27 (0.77, 2.11).

Question: What about the “Geometric least squares mean ratio (90% CI), total dose-normalized C max” value [1] of the same molecule?
Answer: Its value is 1.21 (0.74, 2.00).

Question: And the “Geometric least squares mean ratio (90% CI), unbound dose-normalized AUC 0–last” value [1]?
Answer: The value was 1.32 (0.70, 2.50).

Question: What about the “Geometric least squares mean ratio (90% CI), unbound dose-normalized C max” value [1] of the same molecule?
Answer: The value was 1.27 (0.74, 2.18).

Question: And the “Dose-normalized AUC 0–last (total)” value [2]?
Answer: Its value is 368 (49) h·ng ml^−1 mg^−1.

Question: What about the “Unbound AUC 0-last” value [2] of the same molecule?
Answer: Its value is 7.33 (61) h·ng ml^−1.

Question: What about the “Unbound dose-normalized AUC 0–last” value [2] of the same molecule?
Answer: The value was 3.19 (61) h·ng ml^−1 mg^−1.

Question: What about the “C max (total)” value [3] of the same molecule?
Answer: Its value is 42.5 (63) ng ml^−1.

Question: And the “Dose-normalized C max (total)” value [3]?
Answer: Its value is 18.5 (63) ng ml^−1 mg^−1.

Question: And the “Unbound C max” value [3]?
Answer: The value was 0.372 (80) ng ml^−1.

Question: And the “Unbound dose-normalized C max” value [3]?
Answer: The value was 0.162 (80) ng ml^−1 mg^−1.

Question: What about the “total dose-normalized C max, percent higher than normal hepatic function” value [4] of the same molecule?
Answer: The value was 17%.

Question: And the “unbound dose-normalized C max, percent higher than normal hepatic function” value [4]?
Answer: Its value is 24%.

Question: What about the “Geometric least squares mean ratio (90% CI), total dose-normalized AUC 0–last” value [5] of the same molecule?
Answer: The value was 1.20 (0.79, 1.82).

Question: And the “Geometric least squares mean ratio (90% CI), total dose-normalized C max” value [5]?
Answer: The value was 1.17 (0.77, 1.78).

Question: What about the “Geometric least squares mean ratio (90% CI), unbound dose-normalized AUC 0–last” value [5] of the same molecule?
Answer: The value was 1.27 (0.75, 2.16).

Question: What about the “Geometric least squares mean ratio (90% CI), unbound dose-normalized C max” value [5] of the same molecule?
Answer: Its value is 1.24 (0.79, 1.95).

Question: What about the “C max (total)” value (normal function, 4 mg, n = 12) of the same molecule?
Answer: Its value is 61.0 (54) ng ml^−1.

Question: What about the “Dose-normalized AUC 0–last (total)” value (normal function, 4 mg, n = 12) of the same molecule?
Answer: Its value is 289 (41) h·ng ml^−1 mg^−1.

Question: And the “Dose-normalized C max (total)” value (normal function, 4 mg, n = 12)?
Answer: The value was 15.3 (54) ng ml^−1 mg^−1.

Question: And the “Unbound AUC 0-last” value (normal function, 4 mg, n = 12)?
Answer: Its value is 9.65 (50) h·ng ml^−1.

Question: What about the “Unbound C max” value (normal function, 4 mg, n = 12) of the same molecule?
Answer: Its value is 0.509 (47) ng ml^−1.

Question: And the “Unbound dose-normalized AUC 0–last” value (normal function, 4 mg, n = 12)?
Answer: Its value is 2.41 (50) h·ng ml^−1 mg^−1.

Question: And the “Unbound dose-normalized C max” value (normal function, 4 mg, n = 12)?
Answer: Its value is 0.127 (47) ng ml^−1 mg^−1.

Question: And the “unbound dose-normalized AUC0–last, percent higher than normal hepatic function” value (severe hepatic impairment)?
Answer: Its value is 23%.

Question: What about the “unbound dose-normalized C max, percent higher than normal hepatic function” value (severe hepatic impairment) of the same molecule?
Answer: Its value is 21%.

Question: What about the “Geometric least squares mean ratio (90% CI), total dose-normalized AUC 0–last” value [6] of the same molecule?
Answer: Its value is 1.13 (0.69, 1.84).

Question: And the “Geometric least squares mean ratio (90% CI), total dose-normalized C max” value [6]?
Answer: Its value is 1.14 (0.72, 1.82).

Question: What about the “Geometric least squares mean ratio (90% CI), unbound dose-normalized AUC 0–last” value [6] of the same molecule?
Answer: The value was 1.23 (0.66, 2.29).

Question: What about the “Geometric least squares mean ratio (90% CI), unbound dose-normalized C max” value [6] of the same molecule?
Answer: The value was 1.21 (0.74, 2.01).

Question: And the “Unbound AUC 0-last” value [7]?
Answer: Its value is 4.44 (63) h·ng ml^−1.

Question: What about the “Unbound dose-normalized AUC 0–last” value [7] of the same molecule?
Answer: Its value is 2.96 (63) h·ng ml^−1 mg^−1.

Question: What about the “C max (total)” value [8] of the same molecule?
Answer: Its value is 26.1 (70) ng ml^−1.

Question: And the “Dose-normalized C max (total)” value [8]?
Answer: The value was 17.4 (70) ng ml^−1 mg^−1.

Question: And the “Unbound C max” value [8]?
Answer: Its value is 0.232 (84) ng ml^−1.

Question: What about the “Unbound dose-normalized C max” value [8] of the same molecule?
Answer: Its value is 0.154 (84) ng ml^−1 mg^−1.
